Screens: PubChem, several laboratories
Rows were chosen to be rich in hits. Some 1% of all compounds tested hit in one or more screens of this group.
Xi reactivation: X-chromosome reactivation activator. XiGFP mouse fibroblasts, % GFP-positive cells imaging, 3 d; cells co-treated with 5-aza-dC sensitizer; scaled so ellipticine positive control = 100%. activation, % at 7.58 µM. 360,000 compounds, 0.055% hits;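 active = mean normalized replicate activation at least 10% and every replicate at or above 10%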;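 note: 0% = median of on-plate neutral control wells and 100% = ellipticine 6 µM median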
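Assay system: SV40-immortalized XiGFP fibroblast cells, line 68-5-11; buffer or medium: DMEM plus 5-aza-dC sensitizer; compound: one concentration, pinned; timing: compounds 3 days, fix/stain 15 min at room temperature; benchmarks: positive control ellipticine, 6 µM final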
GSIS activator: primary screen for activators of insulin secretion dependent on glucose, INS-1E cells, GLuc reporter luminescence; 370,000 compounds, 0.61% hits; activation, % at 16.6 µM; INS-1E GLuc reporter insulin secretion, 2-3 h; AID 743287;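 active = lowest replicate activation of at least 40%, so every replicate reaches that level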;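 note: 0% = median of neutral control wells and 100% = median of IBMX positive control wells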
CaV13 ICDI inh: Primary screen for inhibitors of IQ motif and Ca2+-dependent inactivation inhibitor domain binding in CACNA1D, Förster resonance energy transfer in living cells, … | AID 743397 | 340,000 compounds, 0.098% hits | HEK cells, CFP/YFP FRET ICDI-IQ, plate reader, 10 min; percent FRET-ratio fall versus neutral wells | inhibition, % at 12.3 µM;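 active = mean replicate inhibition of at least 30% and at least 1% of replicates passing that level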;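 note: 0% = median of the neutral control wells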
GAA850 FXN act: frataxin GAA850 promoter activation; HEK293 lucGAA850 FXN promoter luciferase reporter, 24 h; percent of 10 µM SAHA response; activation, % at 6 µM; 360,000 compounds, 0.56% hits;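 active = activation above the average of all compounds screened plus 3 SD, cutoff fixed separately per campaign, cut at about 7.5% in these data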;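 note: 0% = DMSO wells and 100% = 10 µM SAHA wells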
GAA30 counter: counter-screen for GAA850 frataxin promoter activators: GAA30 promoter activation | shares compounds with GAA850 FXN act | 1,900 compounds, 66% hits | AID 588350 | HEK293 lucGAA30 FXN promoter luciferase, 24 h; DMSO = 0%, 5 µM ipriflavone = 100% | activation, % at 6 µM;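 active = mean activation above the mean of solvent-only control wells plus 3 SD, cut at about 22% in these data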;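 note: counterscreen of GAA850 promoter hits where activity marks nonselective or luminescence artifacts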
GAA850 confirm: GAA850 FXN promoter activation confirmation; shares compounds with GAA850 FXN act; HEK293 lucGAA850 FXN promoter luciferase reporter, 24 h; 100% = activation by SAHA; activation, % at 6 µM; 1,900 compounds, 86% hits; AID 588351;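 active = mean activation above a set limit taken from the primary screen, cut at about 8% in these data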;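 note: 0% = DMSO wells and 100% = 10 µM SAHA wells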
Active calls of the source: *.

What do the screens show for `NS(=O)(=O)c1ccc(Oc2ccc(S(N)(=O)=O)cc2)cc1`?
Xi reactivation: 0; GSIS activator: 11; CaV13 ICDI inh: -5; GAA850 FXN act: -1

Results for COc1ccc(CCNC(=O)c2cc3c(=O)n4cccc(C)c4nc3n(Cc3ccco3)c2=N)cc1OC ?
Xi reactivation: 0; GSIS activator: 6; CaV13 ICDI inh: -12; GAA850 FXN act: 13*; GAA30 counter: 3; GAA850 confirm: 6

Results for Cc1cc(C)nc(N2N=C(C(C)(C)C)CC2=O)n1 ?
GSIS activator: -17; CaV13 ICDI inh: -8; GAA850 FXN act: 16*; GAA30 counter: 21; GAA850 confirm: 8.0*

What do the screens show for `COc1ccc(Nc2nc3ccccc3n3cnnc23)cc1Cl`?
Xi reactivation: 0; GSIS activator: 6; CaV13 ICDI inh: -3; GAA850 FXN act: 2

What do the screens show for `COc1ccc(/C=C2\OC(=O)c3c(OC)cccc32)cc1OC`?
GAA850 FXN act: 11*; GAA30 counter: 111*; GAA850 confirm: 45*

Results for Cc1ccc(S(=O)(=O)Nc2ccc3c(c2)CC(=O)N([C@@H](C)CO)C[C@H](C)[C@@H](CN(C)Cc2ccc4c(c2)OCO4)O3)cc1 ?
Xi reactivation: 0; GSIS activator: -20

Results for Cc1cc2c(cc1C)N(CC(=O)N1CCCC1)C(=O)CC(c1ccccc1)=N2 ?
CaV13 ICDI inh: -4; GAA850 FXN act: 7.8*; GAA30 counter: 78*; GAA850 confirm: 22*

How did Cc1noc(NS(=O)(=O)c2ccc(NC(=O)CSc3ncccn3)cc2)c1C do in these assays?
Xi reactivation: 0; GSIS activator: 5; CaV13 ICDI inh: 8; GAA850 FXN act: -1

How did C[C@@H]1CN([C@H](C)CO)C(=O)c2cccc(NC(=O)c3ccncc3)c2O[C@H]1CN(C)C(=O)Nc1ccc2c(c1)OCO2 do in these assays?
Xi reactivation: 0; GSIS activator: 3

What do the screens show for `CC(=O)Nc1ccc(/C=N/Nc2nc3ccccc3s2)cc1`?
Xi reactivation: 0; GSIS activator: 4; CaV13 ICDI inh: -15; GAA850 FXN act: 8.7*; GAA30 counter: 123*; GAA850 confirm: 36*

How did C/C=C/c1cnc2c(c1)C(=O)N([C@H](C)CO)C[C@H](C)[C@H](CN(C)S(=O)(=O)c1ccc(OC)cc1)O2 do in these assays?
Xi reactivation: 0; GSIS activator: -1

How did Cc1nnc2c3ccccc3c(-c3ccccc3)nn12 do in these assays?
CaV13 ICDI inh: -12; GAA850 FXN act: 6

Results for O=C(CSc1cccc2cccnc12)N/N=C/c1ccncc1 ?
Xi reactivation: 0; GSIS activator: 6; CaV13 ICDI inh: -7; GAA850 FXN act: -1

How did O=C(/C=C/C=C/c1ccccc1)c1ccco1 do in these assays?
Xi reactivation: 0; CaV13 ICDI inh: -3; GAA850 FXN act: 9.5*; GAA30 counter: 106*; GAA850 confirm: 44*

How did CC=Cc1ccc2n(c1=O)C[C@@H]1[C@@H](CO)[C@H](C(=O)NCc3ccccc3F)N(CC)[C@H]21 (mixture of isomers) do in these assays?
Xi reactivation: 0; GSIS activator: 1

How did COC(=O)/C(=C1/Oc2ccc(C(C)(C)C)cc2S1)C(F)(F)F do in these assays?
Xi reactivation: 0; GSIS activator: 0; CaV13 ICDI inh: -2; GAA850 FXN act: 1

How did COC(=O)/C(=C1/Oc2cc(C)oc(=O)c2S1)C(F)(F)F do in these assays?
GSIS activator: 1; CaV13 ICDI inh: -8; GAA850 FXN act: 13*; GAA30 counter: 17; GAA850 confirm: 24*

Results for CN(Cc1ccccc1)c1nc(N)c([N+](=O)[O-])c(Nc2cccc(F)c2)n1 ?
CaV13 ICDI inh: -3; GAA850 FXN act: 9.6*; GAA30 counter: 27*; GAA850 confirm: 17*

What do the screens show for `O=C(CCCCCCC(=O)Nc1ccccc1)NO`?
Xi reactivation: 0; GSIS activator: -18; CaV13 ICDI inh: -3; GAA850 FXN act: 88*; GAA30 counter: 61*; GAA850 confirm: 97*

Results for O=C(NCCc1ccc(F)cc1)c1coc(=O)c(Br)c1 ?
Xi reactivation: 0; GSIS activator: -16; CaV13 ICDI inh: -21; GAA850 FXN act: 10*; GAA30 counter: -6; GAA850 confirm: 17*

How did COCC(=O)N(C)C[C@@H]1Oc2cc(C#CCC3CCCC3)ccc2S(=O)(=O)N([C@@H](C)CO)C[C@@H]1C do in these assays?
Xi reactivation: 0; GSIS activator: -3

How did CO[C@@H]1CN(C)C(=O)c2ccc(NC(=O)Nc3ccccc3Cl)cc2OC[C@@H](C)N(C)C[C@H]1C do in these assays?
Xi reactivation: 0; GSIS activator: -11

What do the screens show for `COc1ccccc1C(=O)Nc1ccc2c(c1)OC[C@@H](C)NC[C@@H](C)[C@@H](OC)CN(C)C2=O`?
Xi reactivation: 0; GSIS activator: 4

Results for COC(=O)c1c(-c2ccccc2)csc1NC1=NS(=O)(=O)c2ccccc21 ?
Xi reactivation: 0; GSIS activator: 11; CaV13 ICDI inh: -4; GAA850 FXN act: 8.9*; GAA30 counter: 125*; GAA850 confirm: 43*

What do the screens show for `C[C@H](CO)N1C[C@H](C)[C@@H](CN(C)C(=O)c2cccnc2)Oc2cc(C#CC3(O)CCCC3)ccc2S1(=O)=O`?
Xi reactivation: 0; GSIS activator: 10

How did COC(=O)C1=CN(Cc2ccc(OC)c(OC)c2)C=C(C(=O)OC)C1c1cccc(OC)c1OC do in these assays?
Xi reactivation: 0; GSIS activator: 40; CaV13 ICDI inh: 3; GAA850 FXN act: 0

Results for CCOc1ccc2c(c1)c1nc3ccccc3nc1n2C ?
Xi reactivation: 0; GSIS activator: 12; CaV13 ICDI inh: -22; GAA850 FXN act: 7.7*; GAA30 counter: 74*; GAA850 confirm: 21*
